Measured values from different studies.
Protocols differ between the studies behind these lines.
Cell line: MCF7
Read-out: cell growth or viability

Compound | technique | concentration | time | quantity | result
C[C@@H]1CC[C@@H]([C@](O)(CNCc2cccc3ccccc23)COCc2ccccc2)[C@H](OCc2ccccc2)C1 | MTT | 30 µM | 72 h | inhibition | 87.7%
COc1ccc(-c2cc(-c3ccc(OC)cc3)c3c(=O)n(C)c(=O)n(C)c3n2)cc1 | MTT | – | 48 h | IC50 | 18.6 µM
COc1cccc(CNC[C@@](C)(O)[C@@H]2CC[C@@H](C)C[C@H]2OCc2ccccc2)c1 | MTT | 10 µM | 72 h | inhibition | 76.8%
CC(=NNC(=O)c1ccccc1Br)c1ccc(Nc2nnc(-c3ccc(Cl)cc3)c3ccccc23)cc1 | MTT | 0.625 µM | – | cell death | 24.1%
O=C(CCn1c(=O)ccc2ccccc21)N1CCOCC1 | MTT | 100 µM | 48 h | inhibition | 90.5%
C[C@@H]1CC[C@@H]([C@](O)(CNCc2ccccc2)COCc2ccc(F)cc2)[C@H](OCc2ccc(F)cc2)C1 | MTT | 30 µM | 72 h | inhibition | 100%
O=C(Nc1ccc(Oc2nnc(-c3ccc(Cl)cc3)c3ccccc23)cc1)c1cccc([N+](=O)[O-])c1 | MTT | 0.625 µM | 24 h | viability | 9.78%
CC(=O)Nc1ccc(/C(C)=N/N=c2\sc(C(C)=O)nn2-c2ccc(C)cc2)cc1 | MTT | 1.25 µM | – | viability | 49.5%
COc1ccc(-c2cc(-c3ccc(Br)cc3)c3c(=O)[nH]c(=O)[nH]c3n2)cc1 | MTT | – | 48 h | IC50 | 9.94 µM
C[C@@H]1CC[C@@H]([C@](C)(O)CNCc2cccc3ccccc23)[C@H](OCc2ccccc2)C1 | MTT | 30 µM | 72 h | inhibition | 92.2%
CCN1CCN(Cc2ccc(Nc3ncc(F)c(-c4cc(F)c5nc(C)n(C(C)C)c5c4)n3)nc2)CC1 | – | – | 5 days | EC50 | 0.009 µM
COc1ccc(-c2cc(-c3ccc(Cl)cc3)c3c(=O)n(C)c(=O)n(C)c3n2)cc1 | MTT | – | 48 h | IC50 | 14.4 µM
C[C@H](Nc1ccc2c(c1)OCCn1cc(N3C(=O)OC[C@H]3C(F)F)nc1-2)C(N)=O | – | – | 5 days | EC50 | 0.0193 µM
COc1cccc2c1C(=O)c1c(O)c3c(c(O)c1C2=O)C[C@@](O)(C(=O)CO)C[C@@H]3O[C@H]1C[C@H](N)[C@H](O)[C@H](C)O1 | MTT | – | – | GI50 | 7.32 µM
COc1ccc(-c2cc(-c3ccc(C)cc3)nc3[nH]c(=O)[nH]c(=O)c23)cc1OC | MTT | – | 48 h | IC50 | 26.6 µM
C[C@@H]1CC[C@@H]([C@](C)(O)CNCc2ccccc2F)[C@H](OCc2ccccc2)C1 | MTT | 30 µM | 72 h | inhibition | 89.6%

Compound | technique | concentration | time | quantity | result
CN(C)C(=O)c1cc2cnc(Nc3ccc(N4CCNCC4)cn3)nc2n1C1CCCC1 | – | – | 5 days | EC50 | 0.101 µM
O=C(Nc1ccccc1)Nc1ccc(Oc2nnc(-c3ccc(Cl)cc3)c3ccccc23)cc1 | MTT | 0.312 µM | 24 h | viability | 11.3%
COc1ccc(-c2cc(-c3cccc(Br)c3)c3c(=O)[nH]c(=O)[nH]c3n2)cc1 | MTT | – | 48 h | IC50 | 13.7 µM
CC(=O)Nc1ccc(Oc2nnc(-c3ccc(Cl)cc3)c3ccccc23)cc1 | MTT | 0.625 µM | 24 h | viability | 4.91%
COc1ccc(COC[C@@](O)(CNCc2ccccc2)[C@@H]2CC[C@@H](C)C[C@H]2OCc2ccc(OC)cc2)cc1 | MTT | 30 µM | 72 h | inhibition | 102%
COc1cc2ncnc(Nc3ccc4c(c3)/C(=C/c3cccc(Cl)c3)C(=O)N4C)c2cc1OC | MTT | – | – | IC50 | 4.62 µM
CC(=O)c1nn(-c2ccccc2Cl)/c(=N/N=C(\C)c2ccc(NC(=O)c3ccccc3)cc2)s1 | MTT | 10 µM | – | viability | 5.78%
C=CC(=O)NC1CCN(c2ncc3ncnc(Nc4ccc(Oc5ccc6c(c5)ncn6C)c(C)c4)c3n2)CC1 | – | – | – | EC50 | 5.22 µM
CC(=NNC(N)=S)c1ccc(Nc2nnc(-c3ccc(Cl)cc3)c3ccccc23)cc1 | MTT | 0.156 µM | – | cell death | 49.5%
CCOC(=O)c1nn(-c2cccc(Cl)c2)/c(=N/N=C(\C)c2ccc(NC(=O)c3ccccc3)cc2)s1 | MTT | 2.5 µM | – | viability | 2.67%
O=C(NO)c1ccc(CNc2nc3cccc(-c4ccc5c(c4)OCO5)n3n2)cc1 | SRB | – | – | GI50 | 0.65 µM
O=C(Nc1ccc(Oc2nnc(-c3ccc(Cl)cc3)c3ccccc23)cc1)c1ccccc1 | MTT | 2.5 µM | – | cell death | 93.4%
Cc1ccc(-c2cc(-c3c(Cl)cccc3Cl)c3c(=O)[nH]c(=O)[nH]c3n2)cc1 | MTT | – | 48 h | IC50 | 39 µM
CC(=O)c1nn(-c2ccc(C)cc2)/c(=N/N=C(\C)c2ccc(NC(=O)c3ccccc3)cc2)s1 | MTT | 2.5 µM | – | viability | 6.47%
CC(=NNC(=S)Nc1ccccc1)c1ccc(Nc2nnc(-c3ccc(Cl)cc3)c3ccccc23)cc1 | MTT | 10 µM | 24 h | viability | 3.45%
C[C@@H]1CC[C@@H]([C@](C)(O)CNCc2ccccc2)[C@H](OCc2ccccc2)C1 | MTT | 10 µM | 72 h | inhibition | 97.6%
